M1 antag = antagonists of rat M1 muscarinic receptor; P08482; CHO-M1 cells, Fluo-4 calcium, ACh EC80 antagonist mode; active compounds read low; actives 3.4% (n = 64,000); B-score at 10 µM; AID 628;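 active means calcium fluorescence response, raw or row-and-column corrected B-score, differing from the plate sample mean either way at a set confidence level, mostly lower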
S1P1 ag pot = S1P1 (human) agonism or agonism potentiation; P21453; S1P1 CRE-bla cells, forskolin, beta-lactamase FRET, potentiator mode; S1P1 agonist co-added at EC20, 2 nM; 100% = saturating reference agonist, 0% = basal; activation, % at 9.5 µM; actives 0.57% (n = 56,000); AID 449;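 active means activation above a cutoff set at the mean activation of all tested compounds plus 3 SD, cut at about 54% in these data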;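 further: forskolin at 4 µM as EC80 and the EC20 agonist is SEW2871; 100% = SEW2871 at its EC100 plus forskolin at EC80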
M1 ag = agonists of M1 muscarinic receptor | CHO-M1 cells, Fluo-4 calcium fluorescence, agonist mode; active compounds read high | B-score at 10 µM | actives 3% (n = 64,000) | AID 626;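 active means fluorescence rise, raw or as B-score row- and column-corrected plate score, outside the 99.7% band of its plate's samples, either direction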
S1P3 agonist = activates the human S1P3 receptor. S1P3 NFAT-BLA reporter cells, agonism, FRET ratio; relative to 1 µM S1P, basal subtracted. activation, % at 4.5 µM. actives 0.1% (n = 60,000);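 active means activation above the screen-wide mean plus 3 SD, cut at about 4.5% in these data, passing the limit was not always enough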
Target sequence (Q99500 whole entry, looked up): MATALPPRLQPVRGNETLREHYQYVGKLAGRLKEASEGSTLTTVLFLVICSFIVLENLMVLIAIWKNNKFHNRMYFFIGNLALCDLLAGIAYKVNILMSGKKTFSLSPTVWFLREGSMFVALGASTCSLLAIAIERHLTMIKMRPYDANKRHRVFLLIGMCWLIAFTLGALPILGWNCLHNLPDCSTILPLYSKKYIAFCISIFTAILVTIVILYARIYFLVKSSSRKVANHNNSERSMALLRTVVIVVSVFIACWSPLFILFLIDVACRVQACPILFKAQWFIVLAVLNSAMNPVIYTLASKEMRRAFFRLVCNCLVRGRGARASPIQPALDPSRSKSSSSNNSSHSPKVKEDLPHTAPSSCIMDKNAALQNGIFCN
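Assay system: CHO cells stably expressing human S1P3, Gα16 and NFAT-β-lactamase reporter. Timing: overnight plating, 4 h compound 37 °C, 2 h substrate RT. Signal: β-lactamase FRET emission ratio 460/535 nm. Measure: percent activation versus median 1 µM S1P response, basal-subtracted, per plate. Repeats: primary screen single test, confirmation screen in triplicate.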
D1 allo mod = allosteric modulators of human D1 dopamine receptor; P21728; B-score at 10 µM; HEK293 D1, CRE-luciferase, dopamine EC30 potentiation; actives deviate in either direction; actives 5.9% (n = 58,000); AID 641;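 active means luminescence count or its row- and column-corrected plate score outside the 99.7% band of the plate's sample wells, on either side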
M1 antag conf = confirmation of rat M1 muscarinic receptor antagonists; shares compounds with M1 antag; CHO-M1 cells, Fluo-4 calcium, ACh EC80 antagonism; active compounds read low; calcium response (max-min fluorescence) at 10 µM; actives 43% (n = 1,700); AID 677;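 active means calcium response below the same-plate mean of wells given acetylcholine alone at its 80%-effect dose, minus 3 SD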;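 further: raw fluorescence intensity difference in arbitrary instrument units and not normalized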
mGluR4 antag = mGluR4 (human) activity, M1 antagonist secondary assay; shares compounds with M1 antag; CHO-mGluR4 calcium flux, Fluo-4 fluorescence, glutamate EC80; active compounds read low; fluorescence response (max-min) at 10 µM; actives 0.9% (n = 1,700); AID 678;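 active means fluorescence response below the plate's average for near-maximal glutamate wells, less 3 SD of those wells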;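 further: raw unnormalized fluorescence span taken in the window right after glutamate addition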
The depositor's hits bear a star; nt = no result given. The list is not random: actives were taken first. Their share in the collection is about 11%.

SMILES	M1 antag	S1P1 ag pot	M1 ag	S1P3 agonist	D1 allo mod	M1 antag conf	mGluR4 antag
CSc1ccc(N2C(=O)NC3(CCCCC3)C2=O)cc1	0.178	7.0	-0.875	-0.7	-1.28	nt	nt
Cc1ccccc1NC(=O)CSc1nc(N)c(C#N)cc1C#N	0.329	-26.3	0.0707	-1.4	1.09	nt	nt
CN(C(=O)COC(=O)c1nc(-c2ccccc2)n(-c2ccccc2)n1)C1CCS(=O)(=O)C1 (centres undefined)	-4.76*	-1.9	0.325	-1.5	nt	231*	211
Cc1ccc(C(C(=O)NC2CCCC2)N2CCCCC2)cc1 (centres undefined)	-3.45*	-2.2	0.853	-0.5	-1.06	468*	229
COc1ccc(S(=O)(=O)Nc2cccc(NC(C)=O)c2)cc1	-0.158	2.0	-0.34	-0.4	-0.278	nt	nt
COc1ccc(C2C(C(=O)N3CCOCC3)c3ccccc3C(=O)N2c2ccc(OC)cc2)cc1 (centres undefined)	-12.9*	-23.2	-0.193	-0.4	0.913	701	232
COc1cccc(C(c2nnnn2Cc2ccco2)N2CCN(c3cccc(C)c3C)CC2)c1OC (centres undefined)	-4.28*	3.9	-0.307	-1.2	-0.00787	639	202
COc1ccccc1N1CCN(C(=O)c2sc3nc(-c4ccccc4)cn3c2C)CC1	-3.5*	-22.5	0.654	0.6	-1.09	639	190
CCOc1ccccc1N1Cc2cc(C)c(C)cc2C1	-1.53*	8.1	-0.0415	-1.5	0.0516	655	231
Nc1c(-c2ccc(Cl)cc2)nnn1-c1ccccc1	-3.2*	nt	0.407	nt	-1.66	642	180
Cn1c(=O)cc(SCC(=O)N2CCN(C3CCCCC3)CC2)c2ccccc21	-2.82*	-9.1	1.21	-1.1	-0.519	249*	222
CC12CCC(C(=O)N3CCN(Cc4ccccc4)CC3)(OC1=O)C2(C)C (centres undefined)	-0.262	-12.7	0.368	-1.9	0.0163	nt	nt
Cc1ccc(S(=O)(=O)Cn2nnnc2C(C(C)C)N2CCSCC2)cc1 (centres undefined)	-2.33*	-4.0	0.742	-0.4	0.000254	646	240
COc1cc2c(cc1OC)C(C(=O)NCCN1CCOCC1)C1c3ccccc3CCN1C2=O (centres undefined)	-1.13	-15.3	0.715	-1.4	-0.146	nt	nt
CC(NC(=O)NC12CC3CC(CC(C3)C1)C2)C1CCCO1 (centres undefined)	-0.146	-2.2	1.51	0.1	nt	nt	nt
C=CCN(C1CCCCC1)S(=O)(=O)c1ccc2c(c1)oc(=O)n2C	-4.87*	-7.3	0.828	0.3	0.746	567	289
CCOC(=O)C1C2C=CC3(CN(c4ccccc4CC)C(=O)C13)O2 (centres undefined)	0.306	16.4	0.822	-0.8	0.0691	nt	nt
COc1ccc(C(=O)NCC23C=CC(O2)C2C(=O)N(Cc4ccccc4)C(=O)C23)cc1 (centres undefined)	-1.89	nt	-0.304	-0.8	nt	nt	nt
CCN(CC)CCCN1C(=O)c2oc3ccccc3c(=O)c2C1c1cc(OC)ccc1OC (centres undefined)	-1.89*	-10.4	-0.918	-1.0	-0.674	644	270
Clc1cc(Br)ccc1OCCn1ccnc1	-3.35*	nt	0.842	-0.9	-0.333	442*	241
COc1cc(-c2ccccc2)nc(N)n1	-0.167	nt	0.062	nt	2.2	nt	nt
CCOC(=O)N1CCC(NC(=O)CSCc2nc(-c3ccc(OC)c(OC)c3)oc2C)CC1	0.0883	-35.3	0.812	1.2	1.31	nt	nt
Cc1ccccc1C(=O)N1CCC(C(=O)Nc2ccc(F)cc2)CC1	-4.28*	nt	0.192	-0.7	0.366	502	184
CN1CCN(c2c3c(c(C#N)c4nc5ccccc5n24)CCCC3)CC1	-0.763	-15.7	-0.927	-1.2	nt	nt	nt
COc1cccc(NC(=O)CSc2nnc(-c3cc(C)n(-c4ccccc4)c3C)o2)c1	-2.6*	11.5	0.205	1.5	-2.85	504	237
SMILES	M1 antag	S1P1 ag pot	M1 ag	S1P3 agonist	D1 allo mod	M1 antag conf	mGluR4 antag
COc1ccc(N2CCN(c3nc4ccccc4n3CC(=O)c3ccccc3)CC2)cc1	-0.0144	nt	-0.274	nt	nt	nt	nt
COc1ccc(N2C(=O)CCC(C(=O)N3CCOCC3)C2c2ccc(F)cc2)cc1 (centres undefined)	-3.11*	nt	0.464	nt	nt	542	227
O=C(CCCCn1c(=O)c2ccccc2n(CC(=O)Nc2ccc(F)cc2)c1=O)NCc1ccco1	-0.0468	1.3	1.2	-2.6	1.3	nt	nt
O=C(NC1CCCCC1)C(c1ccccc1)N1CCCC1 (centres undefined)	-13.2*	nt	0	nt	-0.631	121*	251
CN(C)S(=O)(=O)c1cccc(CSc2cccc[n+]2[O-])c1	-2.22*	-11.6	0.771	0.0	-0.629	666	184
CC(C)(C)N=C1NC(=NC(C)(C)C)c2ccccc21	-6.18*	3.4	-0.308	2.7	-5.33*	417	233
COc1ccc(O)c(-c2cc(-c3cccs3)[nH]n2)c1	0.599	-11.0	0.363	-1.7	nt	nt	nt
CN(C)c1nc2ccc(OCCN3CCCCC3)cc2s1	-2.98*	nt	-0.28	-0.3	-3.38*	408*	216
O=C(COc1ccccc1)Nc1ccc(S(=O)(=O)NCc2ccco2)cc1	-0.521	-19.4	1.05	-0.7	0.947	nt	nt
OCCN=C(c1ccccc1)C12CN3CN(CN(C3)C1)C2	-2.4*	6.9	-0.866	-2.3	nt	466	215
CCOc1ccc(C(=O)Nc2ccc3c(c2)OCCO3)cc1OC	0.0116	2.5	0.561	0.6	-0.0562	nt	nt
CC(=O)Nc1cccc(NC(=O)CSc2nnc(Cc3cccn3C)n2CCc2ccccc2)c1	-1.86*	-16.8	0.0997	-0.5	0.421	641	228
CCOC(=O)C1CCN(C(c2cccnc2)c2c(NC(=O)c3ccco3)sc(C)c2C)CC1 (centres undefined)	0.328	-17.9	1.44	2.1	0.346	nt	nt
Cn1c(=O)c2c(nc(NCc3ccccc3)n2C)n(C)c1=O	-0.473	-21.8	-0.0185	-1.5	2.25	nt	nt
COc1ccc(OC)c(NC(=O)CSc2nc(C)cs2)c1	0.289	-14.9	-0.459	-0.5	0.282	nt	nt
Cc1onc(-c2c(F)cccc2Cl)c1C(=O)Nc1nnc(C2CC2)s1	-4.12*	10.4	1.14	-0.9	nt	481*	223
COc1ccc(OCC(O)Cn2c(=N)n(CCN3CCCCC3)c3ccccc32)cc1 (centres undefined)	-1.45	-17.0	1.25	-1.1	-0.83	nt	nt
c1coc(C2Nc3cccc4cccc(c34)N2)c1	-2.17*	-15.1	0.254	-1.7	-0.287	602	249
Brc1cccc(-c2cnc3n2CCCCC3)c1	-12*	-7.8	-0.594	-1.0	-3.32*	81.1*	177
COC(=O)C1=C(C)N=C2SCCC(=O)N2C1/C=C/c1ccccc1 (centres undefined)	-4.46*	-48.9	0.59	-0.8	0.246	253*	222

Source: PubChem
